Measured values as given in ChEMBL document CHEMBL1129397, “Synthesis and biological activity of aromatic amino acid phosphoramidates of 5-fluoro-2'-deoxyuridine and 1-beta-arabinofuranosylcytosine: evidence of phosphoramidase activity” (J Med Chem, 1996).

Tests used:
CCRF-CEM = experiment: In vitro cytotoxicity of compounds were determined on Inhibition of human leukemia cell line(CCRF-CEM).; type: functional, cell-based
Outline: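 CCRF-CEM cells, or a CEM-TK⁻ variant with less than 1% of wild-type thymidine kinase activity, were grown in RPMI 1640 with 20% heat-inactivated FBS, penicillin, streptomycin and 0.5% human IL-2. Cells were cultured with or without compound for 48 h at 37 °C in 5% CO2. Proliferation and viability were then counted by trypan blue dye exclusion.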

L1210 = experiment: In vitro cytotoxicity of compounds were determined on murine leukemia cell line (L1210).; type: functional, cell-based; details: Mus musculus
Outline: (§1)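 Cells were cultured with or without compound for 48 h at 37 °C in a 5% CO2–95% air atmosphere. Portions were then counted for proliferation and viability by trypan blue dye exclusion. IC50 was taken from the remaining viable cell number.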

L929 = experiment: In vitro cytotoxicity of compounds were determined on mouse fibroblast (L929 TK-).; type: functional, cell-based; outline: as §1
Thymidylate synthase [1] = target: T1, Thymidylate synthase (Mus musculus, UniProt P07607); experiment: Inhibition of cellular thymidylate synthase activity of mouse fibroblast (L929 TK-) in intact cells.; type: cell-based
Thymidylate synthase [2] = target: T1, Thymidylate synthase; experiment: Inhibition of cellular thymidylate synthase activity of mouse fibroblast (L929 TK-) in permeabilised cells; type: cell-based
Thymidylate synthase [3] = target: T1, Thymidylate synthase; experiment: Inhibition of cellular thymidylate synthase activity of murine leukemia cell line (L1210) in intact cells.; type: cell-based
Thymidylate synthase [4] = target: T1, Thymidylate synthase; experiment: Inhibition of cellular thymidylate synthase activity of murine leukemia cell line (L1210) in permeabilised cells.; type: cell-based
CEM-TK(-) = experiment: In vitro cytotoxicity of compounds were determined on Inhibition of human leukemia cell line (CEM-TK)
CEM-TK(-) (Homo sapiens) = experiment: In vitro cytotoxicity of compounds were determined on human leukemia cells (CEM-TK-).
L929 TK- (Mus musculus) = experiment: In vitro cytotoxicity of compounds were determined on murine fibroblast cell line (L929 TK-) in.
Thymidylate synthase [5] = target: T1, Thymidylate synthase; experiment: Inhibition of cellular thymidylate synthase activity of mouse fibroblast (L929 TK-) in permeabilised cells.; type: cell-based
Outline: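 L929 TK⁻ cells were permeabilized with high-molecular-weight dextran sulfate. Intracellular thymidylate synthase activity was then measured in situ by tritium release, and IC50 values were determined.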

T1 sequence (P07607 whole entry): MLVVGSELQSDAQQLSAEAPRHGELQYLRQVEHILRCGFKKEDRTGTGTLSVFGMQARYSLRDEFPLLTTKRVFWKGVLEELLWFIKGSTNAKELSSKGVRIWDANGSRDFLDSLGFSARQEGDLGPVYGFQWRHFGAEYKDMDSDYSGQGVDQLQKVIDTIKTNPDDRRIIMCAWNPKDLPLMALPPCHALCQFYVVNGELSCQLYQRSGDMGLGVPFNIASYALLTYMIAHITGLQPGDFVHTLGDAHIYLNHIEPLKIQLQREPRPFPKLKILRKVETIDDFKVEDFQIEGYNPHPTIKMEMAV

Nc1ccn([C@@H]2O[C@H](CO)[C@@H](O)[C@@H]2O)c(=O)n1 [CYTARABINE]
IC50 (CCRF-CEM): 0.09 µM

Nc1ccn([C@@H]2O[C@H](COP(=O)(O)O)[C@@H](O)[C@H]2O)c(=O)n1
IC50 (CCRF-CEM): 0.1 µM

COC(=O)[C@H](Cc1ccccc1)NP(=O)(O)OCC1OC(n2cc(F)c(=O)[nH]c2=O)CC1O (some centres undefined)
IC50 (CCRF-CEM): 0.32 µM | IC50 (L1210): 0.41 µM | IC50 (L929): 200 µM | IC50 (Thymidylate synthase [1]): > 1000 µM | IC50 (Thymidylate synthase [2]): 1.1 µM | IC50 (Thymidylate synthase [3]): 21 µM | IC50 (Thymidylate synthase [4]): 5 µM | IC50 (CEM-TK(-)): 86.5 µM

COC(=O)[C@@H](NP(=O)(O)OC[C@H]1O[C@@H](n2cc(F)c(=O)[nH]c2=O)C[C@@H]1O)C1C=Nc2ccccc21 (some centres undefined)
IC50 (CCRF-CEM): 0.32 µM | IC50 (L1210): 0.4 µM | IC50 (Thymidylate synthase [1]): 0.67 µM | IC50 (Thymidylate synthase [2]): > 1000 µM | IC50 (Thymidylate synthase [3]): 12 µM | IC50 (Thymidylate synthase [4]): 2.3 µM | IC50 (CEM-TK(-) (Homo sapiens)): 58.1 µM | IC50 (L929 TK- (Mus musculus)): 240 µM

O=c1[nH]c(=O)n([C@H]2C[C@H](O)[C@@H](CO)O2)cc1F [FLOXURIDINE]
IC50 (CCRF-CEM): 0.002 µM | IC50 (L1210): 0.012 µM | IC50 (L929): 7.7 µM | IC50 (Thymidylate synthase [1]): 7.3 µM | IC50 (Thymidylate synthase [5]): 11 µM | IC50 (Thymidylate synthase [3]): 0.043 µM | IC50 (Thymidylate synthase [4]): 59 µM | IC50 (CEM-TK(-)): 66.3 µM

O=c1[nH]c(=O)n([C@H]2C[C@H](O)[C@@H](COP(=O)(O)O)O2)cc1F [5-FLUORODEOXYURIDYLATE]
IC50 (CCRF-CEM): 0.0055 µM | IC50 (L1210): 0.015 µM | IC50 (L929): 6.8 µM
